14 molecules from ChEMBL document CHEMBL1157127, “Aplysinopsin analogs: Synthesis and anti-proliferative activity of substituted (Z)-5-(N-benzylindol-3-ylmethylene)imidazolidine-2,4-diones” (Bioorg Med Chem, 2010) can be followed below.

Molecules are shown by their SMILES.

Type in all cases: functional, cell-based
One assay has as its system A549. Briefly: Antiproliferative activity against human A549 cells after 24 hrs by trypan blue exclusion assay. The settings on record: A549, 24 h. An outline of the steps: (§1)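 Cells from ATCC. MCF-7 and MDA-231 grown in DMEM with 10% FBS and 1% L-glutamine; A549 and H460 in RPMI 1640 with glutamine, glucose, HEPES, sodium pyruvate and 10% FBS; all at 37 °C, 5% CO2. Treated 24 h at 1, 5, 10, 20 and 40 µM, with DMSO vehicle control. Viability by trypan blue dye exclusion, mean ± SD of four wells.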

Another assay concerns MCF7. In words: Antiproliferative activity against human MCF7 cells after 24 hrs by trypan blue exclusion assay. The settings on record: MCF7, 24 h. In short, it runs like this: as §1
The test system of another assay is NCI-H460. Briefly: Antiproliferative activity against human H460 cells after 24 hrs by trypan blue exclusion assay. The settings on record: NCI-H460, 24 h. In short, it runs like this:
as §1

A short description of assay [1]: Antiproliferative activity against human MDA231 cells after 24 hrs by trypan blue exclusion assay. The settings on record: MDA-MB-231, 24 h. In short, it runs like this: as §1

Take `O=C1NC(=O)/C(=C/c2cn(Cc3ccc(F)cc3)c3ccccc23)N1`: the half-inhibitory concentration (IC50) with A549 came to 27.8 µM; in the assay on MCF7 it was 22.3 µM; in the assay on NCI-H460 it was 16.3 µM; in assay [1], 32.8 µM.
Consider `Cc1ccc(Cn2cc(/C=C3\NC(=O)NC3=O)c3ccccc32)cc1`, for which the concentration for half-maximal inhibition (IC50) with A549 turned out to be 34.8 µM; with MCF7, 20.2 µM; with NCI-H460, 26.1 µM; in assay [1], 22.1 µM.
Taken in the same sequence, the figures for `O=C1NC(=O)/C(=C/c2cn(Cc3ccccc3)c3ccc(Cl)cc23)N1` were 29.7 µM, 9.2 µM, 26.9 µM and 18 µM.
On the same counts, the results for `O=C1NC(=O)/C(=C/c2cn(Cc3ccccc3Br)c3ccccc23)N1` are 39.5 µM, 4.4 µM, 16.9 µM and 21.8 µM.
For `Cc1ccc2c(c1)c(/C=C1\NC(=O)NC1=O)cn2Cc1ccccc1`, the IC50 in the assay with A549 was found to be 27.7 µM; in the assay with MCF7 it was 5.2 µM; in the assay with NCI-H460, 14.6 µM; in assay [1], 20.1 µM.
For the molecule `O=C1NC(=O)/C(=C/c2cn(Cc3ccccc3)c3ccc(Br)cc23)N1`, the IC50 in the assay on A549 was above 40 µM; with MCF7 it was 7.6 µM; in the assay with NCI-H460, above 40 µM; in assay [1], 12.4 µM.
As to `O=C1NC(=O)/C(=C/c2cn(Cc3ccc([N+](=O)[O-])cc3)c3ccccc23)N1`, the half-maximal inhibitory concentration (IC50) with A549 is above 40 µM; with MCF7, 10.9 µM; in the assay with NCI-H460, above 40 µM; in assay [1] it was 23.3 µM.
On to `N#Cc1ccc(Cn2cc(/C=C3\NC(=O)NC3=O)c3ccccc32)cc1`, for which the IC50 in the assay with A549 was above 40 µM; in the assay with MCF7, 14.1 µM; in the assay on NCI-H460 it was 19.1 µM; in assay [1] it was 17.6 µM.
As to `COC(=O)c1ccc(Cn2cc(/C=C3\NC(=O)NC3=O)c3ccccc32)cc1`, the IC50 in the assay on A549 was above 40 µM; in the assay with MCF7, 15.4 µM; in the assay with NCI-H460, 30.8 µM; in assay [1], 18.4 µM.
In the case of `COc1ccc(Cn2cc(/C=C3\NC(=O)NC3=O)c3cc(Br)ccc32)cc1`, the half-inhibitory concentration (IC50) in the assay with A549 worked out at 25.2 µM; in the assay on MCF7, 16.4 µM; in the assay on NCI-H460, 22.3 µM; in assay [1] it was 23.2 µM.
Taken in the same sequence, the figures for `O=C1NC(=O)/C(=C/c2cn(Cc3ccc(Cl)cc3)c3ccccc23)N1` were 25.4 µM, 21.4 µM, 25.4 µM and 25.3 µM.
On the same counts, the results for `O=C1NC(=O)/C(=C/c2cn(Cc3ccccc3)c3ccccc23)N1` are above 40 µM, 27.3 µM, 14.2 µM and 15.7 µM.
For `COc1ccc2c(c1)c(/C=C1\NC(=O)NC1=O)cn2Cc1ccccc1`, the IC50 was above 40 µM in the assay on A549, 7.2 µM in the assay on MCF7, 28.4 µM with NCI-H460 and 7 µM in assay [1].
Taken in the same sequence, the figures for `O=c1[nH]cc(F)c(=O)[nH]1` [FLUOROURACIL] were 5.4 µM, 15.2 µM, 2.7 µM and 3.5 µM.
